The values that follow come from ChEMBL document CHEMBL1157932, “Prenylated pterocarpans as bacterial neuraminidase inhibitors” (Bioorg Med Chem, 2010).

Active and inactive are the calls of the source. The rule behind the calls is not given here.

For assay [1], the target named is T1, Sialidase (Clostridium perfringens) (UniProt P10481).
T1 sequence (whole entry): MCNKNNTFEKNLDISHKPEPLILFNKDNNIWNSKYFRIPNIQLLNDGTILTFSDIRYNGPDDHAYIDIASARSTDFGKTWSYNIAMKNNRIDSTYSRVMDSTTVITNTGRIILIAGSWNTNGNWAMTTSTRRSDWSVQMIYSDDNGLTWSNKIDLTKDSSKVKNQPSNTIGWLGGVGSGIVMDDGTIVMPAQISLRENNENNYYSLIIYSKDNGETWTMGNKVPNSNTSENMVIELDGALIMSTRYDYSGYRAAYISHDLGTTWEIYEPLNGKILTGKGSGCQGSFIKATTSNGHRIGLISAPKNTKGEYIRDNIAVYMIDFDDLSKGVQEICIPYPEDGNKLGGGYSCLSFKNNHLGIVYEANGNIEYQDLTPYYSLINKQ
As to conditions: 20 ug/mL.

Assay [2] deals with T2, Sialidase (Clostridium perfringens, UniProt P10481).
T2 sequence (P10481 whole entry): T1 sequence (whole entry)
Description: (§1) Inhibition of Clostridium perfringens neuraminidase assessed as inhibition of 4-MU-NANA hydrolysis after 10 mins by spectrofluorimetry. Put shortly:
(§2)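 Enzyme at 0.05 U/mL in 0.04 M sodium acetate pH 5.0 with compound (DMSO stock diluted in buffer) and 4-MU-NANA (1 mM stock); 10 min at 37 °C. Stopped with 0.1 M glycine–NaOH pH 10.4; 4-methylumbelliferone read at ex 360/em 440 nm. IC50 from regression, mean ± SD of three replicates.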

Assay [3] concerns the target T1, Sialidase (Clostridium perfringens). The description is as §1. The essentials: as §2
Assay [4] deals with Sialidase (Vibrio cholerae serotype O1 (strain ATCC 39315 / El Tor Inaba N16961)) (UniProt P0C6E9). Description: Inhibition of Vibrio cholerae neuraminidase assessed as inhibition of 4-MU-NANA hydrolysis at 30 ug/mL after 10 mins by spectrofluorimetry.
Chain of Sialidase (Vibrio cholerae serotype O1 (strain ATCC 39315 / El Tor Inaba N16961)) (P0C6E9 whole entry, one chain of several): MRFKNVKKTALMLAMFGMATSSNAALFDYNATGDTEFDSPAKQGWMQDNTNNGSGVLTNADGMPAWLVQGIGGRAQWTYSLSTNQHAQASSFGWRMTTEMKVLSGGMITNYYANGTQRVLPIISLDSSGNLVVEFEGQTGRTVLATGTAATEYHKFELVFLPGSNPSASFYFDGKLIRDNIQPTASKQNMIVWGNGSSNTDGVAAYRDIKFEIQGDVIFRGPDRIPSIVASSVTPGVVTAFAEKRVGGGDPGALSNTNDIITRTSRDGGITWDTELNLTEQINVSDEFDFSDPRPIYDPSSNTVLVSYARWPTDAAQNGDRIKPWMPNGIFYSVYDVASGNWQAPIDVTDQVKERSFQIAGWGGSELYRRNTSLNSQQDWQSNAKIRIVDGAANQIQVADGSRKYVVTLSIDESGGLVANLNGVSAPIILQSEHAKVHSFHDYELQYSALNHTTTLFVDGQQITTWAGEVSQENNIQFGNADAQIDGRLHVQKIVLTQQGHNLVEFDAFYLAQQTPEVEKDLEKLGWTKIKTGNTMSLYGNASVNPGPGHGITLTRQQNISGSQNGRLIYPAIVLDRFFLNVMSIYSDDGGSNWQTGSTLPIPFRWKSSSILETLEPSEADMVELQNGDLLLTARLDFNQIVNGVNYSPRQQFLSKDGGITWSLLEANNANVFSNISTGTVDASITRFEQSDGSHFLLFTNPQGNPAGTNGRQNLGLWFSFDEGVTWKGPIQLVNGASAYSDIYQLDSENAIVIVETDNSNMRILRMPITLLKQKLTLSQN
The target of assay [5] is T1, Sialidase (Clostridium perfringens). The assay can be described thus: Inhibition of Clostridium perfringens neuraminidase at 0.1 times IC50 by spectrofluorimetry. The essentials:
(§3)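 Reversibility by jump dilution: enzyme pre-incubated 15 min with compound at 100-fold assay enzyme level (0.125 U/mL), then diluted 1/100 into acetate buffer with substrate. Progress curves of fluorescence over 30 min compared with enzyme pre-incubated and diluted without compound.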

Assay [6] concerns the target Sialidase (Vibrio cholerae serotype O1 (strain ATCC 39315 / El Tor Inaba N16961)) (UniProt P0C6E9). The assay can be described thus: (§4) Inhibition of Vibrio cholerae neuraminidase assessed as inhibition of 4-MU-NANA hydrolysis after 30 mins by spectrofluorimetry. Put shortly: (§5)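 V. cholerae enzyme (8.3 U) with compound in 50 mM MES, 6 mM CaCl2, pH 5.6, pre-incubated 30 min at 37 °C with shaking. 4-MU-NANA added at 25 µM final, 30 min at 37 °C, then quenched with 0.25 M glycine pH 10.0. Read at ex 360/em 440 nm, blank-corrected, expressed as % of no-inhibitor control, at least triplicate.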

Assay [7] addresses Sialidase (Vibrio cholerae serotype O1 (strain ATCC 39315 / El Tor Inaba N16961), UniProt P0C6E9). The assay is described as §4. Put shortly: as §5
Assay [8] deals with T2, Sialidase. The assay can be described thus: Competitive inhibition of Clostridium perfringens neuraminidase. The essentials:
(§6)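 Kinetics run in acetate-buffer 4-MU-NANA fluorometric assay without stop solution, product read immediately at ex 360/em 440 nm across substrate and inhibitor concentrations. Mode assigned from Lineweaver–Burk and Dixon plots; Ki from x-axis intersection of lines.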

For assay [9], the target named is T1, Sialidase (Clostridium perfringens). The assay can be described thus: Competitive inhibition of Clostridium perfringens neuraminidase by Lineweaver-Burke plot analysis.
For assay [10] the target is unchanged. Description: Reversible inhibition of Clostridium perfringens neuraminidase at 10 times IC50 pre-incubated for 15 mins by spectrofluorimetry. Put shortly:
as §3

Assay [11] shares this target. The assay can be described thus: Reversible inhibition of Clostridium perfringens neuraminidase at 0.1 times IC50 pre-incubated for 15 mins by spectrofluorimetry. Put shortly:
as §3

For assay [12] the target is unchanged. The assay can be described thus: Inhibition of Clostridium perfringens neuraminidase at 10 times IC50 by spectrofluorimetry. Put shortly:
as §3

Assay [13] shares this target. The assay can be described thus: Competitive inhibition of Clostridium perfringens neuraminidase by Dixon plot analysis. Put shortly:
(§7)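 Dixon plots of 1/v against [I] at each substrate concentration, rates from unquenched fluorometric 4-MU-NANA hydrolysis (ex 360/em 440 nm); Ki read from the x-axis value where lines intersect.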

The target is the same in assay [14]. Description: Noncompetitive inhibition of Clostridium perfringens neuraminidase by Lineweaver-Burke plot analysis.
Assay [15] has as its target T2, Sialidase. The assay can be described thus: Noncompetitive inhibition of Clostridium perfringens neuraminidase. Put shortly: as §6
The target of assay [16] is T1, Sialidase (Clostridium perfringens). The assay can be described thus: Noncompetitive inhibition of Clostridium perfringens neuraminidase by Dixon plot analysis. Put shortly:
as §7

In assay [17] the test system is Vibrio cholerae. The assay can be described thus: Antibacterial activity against Vibrio cholerae 16961 infected in human HeLa cells assessed as inhibition of bacterial adherence to host cell at 3 to 10 ug/ml pre-incubated for 1 hr before infection measured after 30 mins of infection by Giemsa staining. It counts as functional, organism-based.
In assay [18] the test system is Vibrio cholerae. Description: Antibacterial activity against Vibrio cholerae 16961 at 3 to 10 ug/ml after 24 hrs. It counts as functional, organism-based.

As usually defined, the inhibition is the drop in the measured response relative to a control, in per cent. Broadly, the IC50 is the midpoint of a concentration-inhibition curve. For orientation: Ki means the equilibrium dissociation constant of an inhibitor or competing ligand from its target. Low readings indicate a stronger hold on the target, high ones a looser hold on the target.

Chain of Sialidase (Vibrio cholerae serotype O1 (strain ATCC 39315 / El Tor Inaba N16961), UniProt P0C6E9) (P0C6E9 whole entry, one chain of several): as above

On to `O=c1c(O)c(-c2ccc(O)c(O)c2)oc2cc(O)cc(O)c12` [QUERCETIN], for which the inhibition in assay [1] amounted to 48.9%; in assay [4], 29.3%. The IC50 at Sialidase [2] was 25.3 µM. For the same compound, the Activity result in assay [3] was “Dose-dependent effect”.

For the compound `CC(C)=CCc1cc2c(cc1O)OC[C@H]1c3ccc4c(c3O[C@@H]21)CC(O)C(C)(C)O4` (stereo not given in full) [ERYSUBIN D], the inhibition in [5] came out at 9%; in assay [12] it was 91%. Besides, the Activity result in assay [6] and in [3] was “Dose-dependent effect” in each case. For the same compound, the IC50 at Sialidase [7] and on Sialidase [2] was 26.4 µM in each case. This compound also yielded a Ki at Sialidase [8] of 15.2 µM. The inhibition entry in assay [9], in [10], in [11] and in assay [13] was “Active” throughout.

In the case of `CC1(C)C=Cc2cc3c(cc2O1)OC[C@H]1c2ccc(O)cc2O[C@@H]31` [NEORAUTENOL], the inhibition in assay [5] was found to be 9%; in [12], 91%. For the same compound, the Activity result in assay [6] and in [3] was “Dose-dependent effect” throughout. The IC50 on Sialidase [7] is 53.1 µM; at Sialidase [2] it was 19.8 µM. In addition, the inhibition entry in assay [14], in [16], in [10] and in assay [11] was “Active” each time. Moreover, the Ki at Sialidase [15] is 21.7 µM.

On to `CC(C)=CCc1cc2c(cc1O)OC[C@H]1c3ccc(O)cc3O[C@@H]21` [CALOPOCARPIN], for which the values for the inhibition in [5] and in assay [12] were 9% and 91%, respectively. In addition, the IC50 on Sialidase [7] turned out to be 7.55 µM; at Sialidase [2], 1.57 µM. Besides, the inhibition result in [14], in assay [16], in [10] and in assay [11] was “Active” each time. Affinity on Sialidase [15] was put at a Ki of 2.09 µM. Further, the outcome in the assay on Vibrio cholerae [17] was Active. Further, the Activity result in assay [3] was “Dose-dependent effect”. Also, the result in the assay on Vibrio cholerae [18] was inactive.

Regarding `COc1ccc2c(c1CC=C(C)C)O[C@H]1c3ccc(O)cc3OC[C@@]21O` [ERYTHRABYSSIN I], the inhibition amounted to 9% in assay [5] and 91% in assay [12]. Besides, the Activity entry in assay [6] and in assay [3] was “Dose-dependent effect” in each case. The IC50 at Sialidase [7] was determined as 22 µM; at Sialidase [2], 2.28 µM. Also, the inhibition entry in assay [14], in assay [16], in assay [10] and in assay [11] was “Active” in each case. Besides, the affinity on Sialidase [15], expressed as Ki, was 0.31 µM.

Take `CC(C)=CCc1c(O)ccc2c3c(oc12)-c1cc(C=O)c(O)cc1OC3` [ERYTHRIBYSSIN O]: the inhibition was 9% in assay [5] and 91% in assay [12]. The Activity result in [6] and in assay [3] was “Dose-dependent effect” each time. Moreover, the IC50 amounted to 0.35 µM at Sialidase [7] and 1.32 µM on Sialidase [2]. Besides, the inhibition entry in [14], in assay [16], in [10] and in [11] was “Active” in each case. Besides, the inhibitory constant (Ki) at Sialidase [15] came to 1.21 µM.

As for `CC1(C)C=Cc2c(ccc3c2O[C@H]2c4ccc(O)cc4OC[C@@H]32)O1` [PHASEOLIN], in assay [6], the Activity result was “Dose-dependent effect”. The IC50 was found to be 31.4 µM at Sialidase [7] and 33.6 µM at Sialidase [2]. This compound showed a Ki on Sialidase [8] of 4.84 µM.

Turning to `CC1(C)C=Cc2cc3c(cc2O1)O[C@H]1c2ccc(O)cc2OC[C@@H]31` [ISONEORAUTENOL], the results for the inhibition in assay [5] and in [12] were 9% and 91%, respectively. The Activity entry in [6] and in [3] was “Dose-dependent effect” each time. Also, the IC50 at Sialidase [7] came to 64.8 µM; at Sialidase [2] it was 14.1 µM. The inhibition result in assay [14], in assay [16], in [10] and in assay [11] was “Active” throughout. Further, on Sialidase [15], the affinity, expressed as Ki, was 11 µM.
